# Sampled rows, rich in hits. Any-hit rate of the full collection: about 4%.
# CHO parental Ca – counter-screen for OX1R antagonists: effect in parental CHO cells; parental CHO-K1, ATP-induced calcium, Fluo-8 fluorescence; inhibition, % at 5.6 µM; 330,000 tested, 0.63% active; AID 463079;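 active = inhibition above that plate's mean sample inhibition plus 3 SD, cut at about 26% in these data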;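 also: 0% = ATP-challenged DMSO wells and 100% = DMSO wells without ATP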
#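 Material: parental CHO cells / Compound: single nominal dose of 5.6 µM per compound / Signal: Fluo-8 fluorescence / Replicates: singlicate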
# OX1R antag-1 – blocks the human orexin 1 receptor; inhibition, % at 5 µM; CHO/OX1R cells, Fluo-8 calcium fluorescence, orexin A; AID 434989; O43613; 330,000 tested, 0.43% active;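 active = inhibition above its plate's threshold, mean inhibition of all tested compounds on the plate plus 3 SD, cut at about 37% in these data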;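 also: 0% = orexin A challenge wells and 100% = SB-334867-A antagonist wells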
# Target sequence (O43613 whole entry, looked up): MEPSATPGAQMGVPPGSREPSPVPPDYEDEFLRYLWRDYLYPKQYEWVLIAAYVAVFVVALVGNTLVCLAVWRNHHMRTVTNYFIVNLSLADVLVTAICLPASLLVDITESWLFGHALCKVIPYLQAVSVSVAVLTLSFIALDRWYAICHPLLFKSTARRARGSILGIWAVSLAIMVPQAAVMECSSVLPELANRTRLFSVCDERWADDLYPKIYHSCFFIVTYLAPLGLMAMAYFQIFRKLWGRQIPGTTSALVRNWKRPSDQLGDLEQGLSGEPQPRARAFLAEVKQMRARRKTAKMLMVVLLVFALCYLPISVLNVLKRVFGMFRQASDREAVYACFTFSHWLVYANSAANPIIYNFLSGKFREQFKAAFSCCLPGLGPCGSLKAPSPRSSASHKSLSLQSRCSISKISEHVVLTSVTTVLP
# OX1R antag-2 – blocks the human orexin 1 receptor; O43613; OX1R-expressing cells, FRET antagonist read-out; inhibition, % at 6.6 µM; 330,000 tested, 1.8% active; AID 485270; in the data active = inhibition mostly above about 38%, no sharp cut-off; inactive = mostly below about 40%;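 also: 0% = agonist challenge alone and 100% = reference antagonist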
# TAAR1 antag – antagonists of human TAAR1. Q96RJ0. CHO RD-HGA16 TAAR1, Fluo-8 calcium fluorescence, antagonist. inhibition, % at 3 µM. 360,000 tested, 1.5% active. AID 624466;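 active = inhibition above a per-plate cutoff, the mean inhibition of test compounds on that plate plus 3 SD, cut at about 49% in these data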;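 also: 0% = DMSO plus EC80 beta-PEA response and 100% = DMSO alone without agonist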
# Target sequence (Q96RJ0 whole entry, looked up): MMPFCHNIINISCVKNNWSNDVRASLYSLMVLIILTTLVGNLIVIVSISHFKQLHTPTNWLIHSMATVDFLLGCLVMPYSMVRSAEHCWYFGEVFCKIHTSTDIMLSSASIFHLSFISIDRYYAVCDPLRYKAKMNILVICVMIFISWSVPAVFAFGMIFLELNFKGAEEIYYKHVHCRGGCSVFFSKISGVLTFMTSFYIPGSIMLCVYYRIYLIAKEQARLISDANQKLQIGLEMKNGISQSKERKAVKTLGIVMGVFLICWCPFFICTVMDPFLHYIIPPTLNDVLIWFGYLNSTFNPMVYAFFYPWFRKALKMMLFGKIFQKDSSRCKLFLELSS
#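 Material: RD-HGA16 CHO cells with stable hTAAR1 and Gα16; Dosing: single nominal final test compound concentration of 3 µM; Schedule: seeding 17-24 h prior, 75-min 37 °C, 30-min RT dye loading; Detection: kinetic Fluo-8 calcium fluorescence measurement; Measure: % inhibition from peak post-agonist over basal fluorescence ratio; Benchmarks: vehicle and agonist controls.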
# TAAR1 ag – human TAAR1 agonism; Q96RJ0; CHO RD-HGA16 TAAR1, Fluo-8 calcium fluorescence; vehicle wells 0%, saturating PEA agonist 100%; activation, % at 3 µM; 360,000 tested, 0.99% active;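 active = activation above the mean activation of all test compounds in the run plus 3 SD, cut at about 38% in these data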
#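 System: CHO-derived RD-HGA16 cells with stable Gα16 and human TAAR1 / Times: 17-24 h plating, Fluo-8 75 min 37 °C, 30 min RT / Technique: calcium-sensitive Fluo-8 signal, excitation 470-495, emission 515-575 nm / Measure: % activation relative to PEA EC100 response / Benchmarks: DMSO and PEA EC100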
# TAAR1 nonsel count – nonselective antagonism, TAAR1 counter-screen; shares compounds with TAAR1 antag; counterscreen cell line, calcium fluorescence, antagonist mode; inhibition, % at 3 µM; 2,400 tested, 77% active; in the data active = inhibition above about 22%;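 also: CHO-Ga16 host cells stimulated with ATP at an EC80 level; 0% = agonist EC80 plus vehicle and 100% = vehicle without agonist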
# TAAR1 antag conf – human TAAR1 antagonism, confirmed; AID 651785; inhibition, % at 3 µM; shares compounds with TAAR1 antag; 2,400 tested, 40% active; TAAR1-expressing cells, fluorescence antagonist read-out; in the data active = inhibition above about 49%;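 also: CHO-Ga16 host cells challenged with agonist PEA near its EC80; 0% = agonist at EC80 plus vehicle and 100% = vehicle with no agonist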
# Ga16 nonsel ag – nonselective Ga16 agonist in TAAR1 antagonist counter-screen. 2,400 tested, 18% active. activation, % at 3 µM. Ga16-expressing cells, calcium fluorescence, agonist counterscreen. shares compounds with TAAR1 antag; in the data active = activation above about 12%;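 also: 0% = vehicle wells and 100% = saturating stimulus response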
# TAAR1 ag counter – TAAR1 agonism, antagonist counter-screen. shares compounds with TAAR1 antag. hTAAR1 cell line, fluorescence activation, agonist mode. activation, % at 3 µM. 2,400 tested, 2% active. AID 651955; in the data active = activation above about 37%;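 also: CHO cells stably expressing TAAR1 with calcium dye readout; 0% = DMSO vehicle and 100% = full agonist response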
# * hit, by the source's call; / = not tested or not shown.
SMILES,CHO parental Ca,OX1R antag-1,OX1R antag-2,TAAR1 antag,TAAR1 ag,TAAR1 nonsel count,TAAR1 antag conf,Ga16 nonsel ag,TAAR1 ag counter
CC(C)(C)CC(=O)Nc1cc2c3c(c1)CC(=O)N3CCC2,-5.0,-10.2,-3.1,-14.9,1.4,/,/,/,/
Cc1ccccc1N(CC(=O)NCCSc1ccccn1)S(=O)(=O)c1ccccc1,-30.6,-20.9,40.1,20.6,12.4,/,/,/,/
CC(C)[C@H](NS(=O)(=O)c1ccc2c(c1)OCCO2)C(=O)OCC(=O)Nc1cc(Cl)ccc1Cl,-9.5,9.4,20.8,75.6*,21.2,38.8*,61.1*,11.2,11.1
O=C(COC(=O)CCC(=O)c1ccc(F)cc1)Nc1cccc(S(=O)(=O)N2CCOCC2)c1,2.2,-8.4,21.6,-27.5,2.7,/,/,/,/
CC1CCc2cc(F)ccc2N1C(=O)CSc1nnc2c(n1)[nH]c1ccccc12 (stereo not given),-14.8,-24.0,21.2,56.2*,13.3,34.0*,58.0*,7.3,9.3
Oc1c(C(Nc2ccccn2)c2ccccn2)ccc2cccnc12 (stereo not given),-1.7,-31.2,25.5,0.4,1.7,/,/,/,/
O=C(COC(=O)Cc1c(Cl)cccc1Cl)Nc1ccccc1-c1ccccc1,3.1,-10.0,14.9,62.3*,5.1,22.3*,52.1*,8.2,12.6
CCCN(CC(=O)Nc1ccccc1C)C(=O)C1CCN(c2ncnc3sc(C)c(C)c23)CC1,-29.6,-38.2,27.3,60.4*,9.9,30.9*,51.2*,6.6,4.8
Cc1cccc(-c2noc(-c3ccccc3C(=O)NCc3ccco3)n2)c1,-31.7,-32.1,6.6,52.5*,16.1,25.6*,35.2,4.5,4.1
CN1C2CCC1CC(NC(=O)c1cc(S(=O)(=O)N(C)C)c(Cl)cc1Cl)C2 (stereo not given),-13.2,-21.6,2.8,4.2,7.7,/,/,/,/
CCN(CC(=O)NCc1ccc(F)cc1)C(=O)c1cccnc1SC,-8.3,-11.6,-3.3,3.3,0.4,/,/,/,/
COc1ccc(Nc2nc(-c3ccccc3)nc3ccccc23)cc1S(=O)(=O)N1CCOCC1,7.0,2.3,20.4,71.8*,21.9,34.8*,56.7*,13.0*,10.7
CCOc1cc(/C=N/NC(=O)c2cc(-c3cccc(OC)c3)nc3ccccc23)ccc1O,-28.7,-2.1,23.0,75.9*,8.0,13.6,46.2,8.3,7.6
COc1ccc(/C=N/Nc2nonc2N)cc1,-6.6,-0.5,8.0,10.8,2.3,/,/,/,/
COc1cccc(C2C(C(=O)OC(C)C)=C(C)N=c3s/c(=C\c4ccc(C(=O)O)cc4)c(=O)n32)c1 (stereo not given),-3.5,-8.2,16.8,60.3*,35.7,34.0*,53.4*,17.1*,20.9
N/C(=N\c1nc2ccccc2o1)NC(=O)c1ccccc1NC(=O)c1ccccc1,-32.2,-40.0,19.1,64.8*,12.2,33.2*,36.5,2.8,-0.7
COc1ccc(/C=C2\CCc3ccccc3C2=O)cc1CN1CCOCC1,-37.5,-46.0,16.7,-14.2,0.2,/,/,/,/
COc1ccc(C2=NOC(Cn3nc(C(=O)NCc4ccccc4OC)cc3-c3ccccc3)C2)cc1 (stereo not given),5.8,-12.4,45.1,68.2*,16.4,32.6*,52.8*,9.6,5.6
CN(C)S(=O)(=O)c1ccc(C(=O)Nc2nc(-c3cccs3)cs2)cc1,7.2,5.5,23.2,53.8*,8.0,32.6*,37.1,11.8*,8.9
COc1ccc(NC(=O)CN2C(=O)NC(CC(C)C)C2=O)cc1S(=O)(=O)N1CCOCC1 (stereo not given),-5.4,3.7,-4.1,6.0,11.6,/,/,/,/
CC(C)Cn1c(N)c(C(=O)COC(=O)c2ccc(O)cc2)c(=O)n(C)c1=O,1.5,-10.9,17.7,9.8,3.9,/,/,/,/
Cc1nn(CCc2nn[nH]n2)c2nc(-c3ccc(Br)cc3)cc(C(F)(F)F)c12,-2.3,-16.8,5.9,71.4*,1.6,15.9,32.9,1.6,-3.9
O=C(Nc1cccc(/C=C/c2ccccn2)c1)c1ccc(-n2cncn2)c([N+](=O)[O-])c1,-2.8,-3.4,26.4,72.6*,20.6,40.2*,60.9*,13.9*,13.1
Brc1ccc(CSc2ccc3nnc(-c4cccnc4)n3n2)cc1,-16.2,-24.1,14.9,59.9*,7.1,25.0*,38.7,8.8,13.1
C/C(=C\C(=O)c1ccc(Cl)s1)N(C)C,5.6,-9.2,26.5,-2.0,-0.2,/,/,/,/
SMILES,CHO parental Ca,OX1R antag-1,OX1R antag-2,TAAR1 antag,TAAR1 ag,TAAR1 nonsel count,TAAR1 antag conf,Ga16 nonsel ag,TAAR1 ag counter
CC[n+]1c(/C=C/N(C)c2ccccc2)oc2ccc(Cl)cc21,-5.2,-3.5,5.7,-9.5,2.4,/,/,/,/
CS(=O)(=O)Nc1cccc(-c2cnc3ccccc3n2)c1,-17.1,-24.3,9.0,0.5,2.1,/,/,/,/
CN(Cc1nccn1C)C(=O)CC1C(=O)NCCN1CC(c1ccccc1)c1ccccc1 (stereo not given),-20.5,-20.0,3.5,-12.6,0.3,/,/,/,/
COC(=O)[C@@]12C[C@@H](CC(=O)NCc3ccc(OC)c(OC)c3)C(=O)N(Cc3cccc4ccccc34)C1=CCC(C)(C)C2,/,/,/,-22.9,-1.2,/,/,/,/
CC(=O)c1ccc(N2CCN(CC(=O)Nc3ccc4c(c3)OCCO4)CC2)cc1,8.7,-10.1,0.0,-19.2,-0.8,/,/,/,/
COc1ccc(/C=C2/SC(=O)N(NS(=O)(=O)c3ccccc3)C2=S)cc1OC,-16.8,-4.6,42.8*,63.4*,13.6,28.6*,41.6,5.8,2.8
O=C(N/N=C/C=C/c1ccccc1[N+](=O)[O-])c1cc(-c2cccnc2)nc2ccccc12,-4.8,-10.8,31.1,59.1*,10.9,32.8*,42.6,4.2,-1.3
COc1ccc(/C=N/NC(=O)c2cccc(NC(=O)c3ccccc3Cl)c2)c(OC)c1,11.8,-11.0,35.6,59.6*,5.8,24.2*,45.4,4.9,2.2
Cc1cc(NC(=O)C2CCCN(S(=O)(=O)c3c(C)noc3C)C2)no1 (stereo not given),-4.3,-22.6,18.6,-19.4,1.4,/,/,/,/
Cc1ccc(-c2cc(C(=O)Nc3c(C)n(C)n(-c4ccccc4)c3=O)c3ccccc3n2)cc1,-26.8,-16.9,7.2,48.7*,10.1,29.5*,39.6,5.8,3.1
COc1ccc(S(=O)(=O)Nc2ccccc2C(=O)Nc2nc(-c3ccc(F)cc3)cs2)cc1OC,26.3,38.6,66.8*,90.5*,9.3,51.8*,61.2*,9.3,4.5
COc1ccc(C(=O)Nc2cc(OC)ccc2OC)cc1,-14.7,-24.1,27.4,-6.2,-3.8,/,/,/,/
CCCS(=O)(=O)NC(=O)C1(C)CCCN(C(=O)c2cc(C)nn2C(C)(C)C)C1 (stereo not given),/,/,/,-12.6,3.2,/,/,/,/
CCOC(=O)c1sc(N2C(=O)C(O)=C(C(=O)c3ccco3)C2c2cccc([N+](=O)[O-])c2)nc1C (stereo not given),2.1,-15.9,24.3,-32.9,0.2,/,/,/,/
COc1ccc(C2=NOC(Cn3nc(C(=O)NCC4CC4)cc3-c3ccccc3)C2)cc1 (stereo not given),-14.0,-30.3,21.4,72.1*,14.2,34.1*,49.3*,6.5,5.2

# Bioassay records as filed in PubChem BioAssay.
